Experimental data: ChEMBL document CHEMBL2034972, “Synthesis, biological evaluation, and structure-activity relationships of N-benzoyl-2-hydroxybenzamides as agents active against P. falciparum (K1 strain), Trypanosomes, and Leishmania” (J Med Chem, 2012)
In brackets after ≈: the same amount, converted by molar mass.

Assays:
Plasmodium falciparum = assay: Antimalarial activity against chloroquine and pyrimethamine-resistant Plasmodium falciparum […] assessed as [3H]-hypoxanthine incorporation after 48 hrs by liquid scintillation counting; format: functional, organism-based
Procedure, shortened: (§1)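 In vitro screens of parasites and host cells: T. b. rhodesiense STIB900 trypomastigotes, T. cruzi Tulahuen C4 intracellular amastigotes, L. donovani MHOM-ET-67/L82 axenic amastigotes, P. falciparum K1 erythrocytic stage, and L6 rat skeletal myoblasts […] for toxicity. […] Values are means of two independent determinations.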

[1] = Selectivity index, ratio of IC50 for rat L6 cells to IC50 for intracellular amastigote stage of Trypanosoma cruzi Tulahuen C2C4; format: toxicity, cell-based; conditions: read-out: Ratio IC50
Procedure, shortened: (§2)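 Selectivity index is calculated as the L6 myoblast IC50 divided by the IC50 against the respective parasite. Both IC50s are in µg/mL and are means of two independent determinations.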

[2] = Selectivity index, ratio of IC50 for rat L6 cells to IC50 for chloroquine and pyrimethamine-resistant Plasmodium falciparum K1; format: toxicity, cell-based; conditions: read-out: Ratio IC50; procedure, shortened: as §2
[3] = Selectivity index, ratio of IC50 for rat L6 cells to IC50 for trypomastigotes of Trypanosoma brucei rhodesiense STIB 900; format: toxicity, cell-based; conditions: read-out: Ratio IC50; procedure, shortened: as §2
Leishmania donovani = assay: Antileishmanial activity against axenic amastigote stage of Leishmania donovani […] after 72 hrs by alamar blue assay; format: functional, organism-based; conditions: MHOM/ET/67/L82, L6, 72 h
Procedure, shortened: (§3)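 In vitro screens of parasites and host cells: T. b. rhodesiense STIB900 trypomastigotes, T. cruzi Tulahuen C4 intracellular amastigotes, L. donovani MHOM-ET-67/L82 axenic amastigotes, P. falciparum K1 erythrocytic stage, and L6 rat skeletal myoblasts […] for toxicity. Values are means of two independent determinations.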

[4] = test system: Trypanosoma brucei rhodesiense; assay: Antitrypanosomal activity against trypomastigotes of Trypanosoma brucei rhodesiense […] after 72 hrs by alamar blue assay; format: functional, organism-based; conditions: STIB 900, L6, 72 h; procedure, shortened: as §1
[5] = Selectivity index, ratio of IC50 for rat L6 cells to IC50 for axenic amastigote stage of Leishmania donovani MHOM/ET/67/L82; format: toxicity, cell-based; conditions: read-out: Ratio IC50; procedure, shortened: as §2
L6 = assay: Cytotoxicity against rat L6 cells after 72 hrs by alamar blue assay; format: cell-based; conditions: L6, 72 h; procedure, shortened: as §1
Trypanosoma cruzi = assay: Antitrypanosomal activity against intracellular amastigote stage of Trypanosoma cruzi Tulahuen C2C4 infected in rat L6 cells after 96 hrs by spectrophotometric analysis; format: functional, organism-based; conditions: Tulahuen C2C4, L6, 96 h; procedure, shortened: as §3

Row | Structure (SMILES) | IC50 (Plasmodium falciparum) [mg/L] | selectivity ratio [1] | selectivity ratio [2] | selectivity ratio [3] | IC50 (Leishmania donovani) [mg/L] | IC50 [4] [mg/L] | selectivity ratio [5] | IC50 (L6) [mg/L] | IC50 (Trypanosoma cruzi) [mg/L]
1 | COC(=O)c1ccc(C(=O)NC(=O)c2ccccc2O)cc1 | 2.9 (≈ 9.69 µM) | 2.1 | 14 | < 0.83 | > 50 | > 50 | < 0.83 | 42 (≈ 140 µM) | 20 (≈ 66.8 µM)
2 | Cc1occc1C(=O)NC(=O)c1ccccc1O | 4.7 (≈ 19.2 µM) | 0.44 | 3.4 | 0.33 | 2 (≈ 8.16 µM) | 48 (≈ 196 µM) | 7.8 | 16 (≈ 65.2 µM) | 36 (≈ 147 µM)
3 | CCc1ccc(NC(=O)NC(=O)c2ccccc2O)cc1 | 26 (≈ 91.4 µM) | 0.95 | 2.8 | 2 | 100 (≈ 352 µM) | 36 (≈ 127 µM) | 0.7 | 70 (≈ 246 µM) | 74 (≈ 260 µM)
4 | O=C(NC(=O)c1ccccc1O)c1ccc(C(F)(F)F)cc1 | 3.8 (≈ 12.3 µM) |  |  |  | 0.57 (≈ 1.84 µM) | 70 (≈ 226 µM) |  | 13 (≈ 42 µM) | 50 (≈ 162 µM)
5 | O=C(NC(=O)c1ccccc1O)c1ccc2c(c1)OCO2 | 4.2 (≈ 14.7 µM) | 0.86 | 5.6 | < 0.47 | > 50 | > 50 | < 0.47 | 24 (≈ 84.1 µM) | 27 (≈ 94.7 µM)
6 | CCc1ccc(C(=O)Nc2cn(C(C)=O)c3ccccc23)cc1 | 23 (≈ 75.1 µM) | < 0.81 | 1 | < 0.46 | > 50 | > 50 | < 0.46 | 23 (≈ 75.1 µM) | 28 (≈ 91.4 µM)
7 | O=C(CCCCCCC(=O)Nc1ccc(C(=O)NC(=O)c2ccccc2O)cc1)NO | 3.5 (≈ 8.19 µM) | > 2.1 | > 29 | > 1.5 | > 100 | 65 (≈ 152 µM) |  | > 100 | 49 (≈ 115 µM)
8 | CCCCOc1ccc(C(=O)NC(=O)c2ccccc2O)cc1 | 0.26 (≈ 0.83 µM) | 1.2 | 50 | 0.23 | 0.94 (≈ 3 µM) | 55 (≈ 176 µM) | 14 | 13 (≈ 41.5 µM) | 11 (≈ 35.1 µM)
9 | O=C(NC(=O)c1ccccc1O)c1cccc(CCl)c1 | 4.4 (≈ 15.2 µM) | 0.1 | 0.4 | 0.087 | 0.16 (≈ 0.552 µM) | 20 (≈ 69 µM) | 11 | 1.8 (≈ 6.21 µM) | 17 (≈ 58.7 µM)
10 | N#Cc1ccc(C(=O)NC(=O)c2ccccc2O)cc1 | 14 (≈ 52.6 µM) | 0.55 | 3.9 | < 0.55 | 12 (≈ 45.1 µM) | > 100 | 4.7 | 55 (≈ 207 µM) | 100 (≈ 376 µM)
11 | Nc1ccc(C(=O)NC(=O)c2ccccc2O)cc1 | 3.9 (≈ 15.2 µM) | 0.98 | 10 | 0.84 | 7.8 (≈ 30.4 µM) | 46 (≈ 180 µM) | 5 | 39 (≈ 152 µM) | 40 (≈ 156 µM)
12 | CCc1ccc(NC(=O)Nc2ccccc2O)cc1 | 2.1 (≈ 8.19 µM) | 1.4 | 4.6 | 0.54 | 3.7 (≈ 14.4 µM) | 18 (≈ 70.2 µM) | 2.6 | 9.6 (≈ 37.5 µM) | 7 (≈ 27.3 µM)
13 | CCc1ccc(C(=O)NC(=S)c2ccccc2O)cc1 | 4.2 (≈ 14.7 µM) | 1.7 | 4.1 | 0.28 | 5.3 (≈ 18.6 µM) | 61 (≈ 214 µM) | 3.3 | 17 (≈ 59.6 µM) | 10 (≈ 35 µM)
14 | O=C(NC(=O)c1ccccc1O)c1ccccc1O | 1.1 (≈ 4.28 µM) | 2.8 | 36 | 0.63 | 1.9 (≈ 7.39 µM) | 62 (≈ 241 µM) | 21 | 39 (≈ 152 µM) | 14 (≈ 54.4 µM)
15 | CCc1ccc(C(=O)Nc2n[nH]c3ccccc23)cc1 | 8.5 (≈ 32 µM) |  |  |  | 3 (≈ 11.3 µM) | 8.2 (≈ 30.9 µM) |  | 8.2 (≈ 30.9 µM) | 8.9 (≈ 33.5 µM)
16 | O=C(NC(=O)c1ccccc1O)c1ccc(F)cc1 | 1.5 (≈ 5.79 µM) | 0.75 | 25 | 0.6 | 1.6 (≈ 6.17 µM) | 64 (≈ 247 µM) | 23 | 38 (≈ 147 µM) | 51 (≈ 197 µM)
17 | O=C(NC(=O)c1ccccc1O)c1ccc(N2CCOCC2)cc1 | 0.18 (≈ 0.552 µM) |  | > 272 |  | 16 (≈ 49 µM) | > 50 | > 3.1 | > 50 | > 50

Row | Structure (SMILES) | IC50 (Plasmodium falciparum) [mg/L] | selectivity ratio [1] | selectivity ratio [2] | selectivity ratio [3] | IC50 (Leishmania donovani) [mg/L] | IC50 [4] [mg/L] | selectivity ratio [5] | IC50 (L6) [mg/L] | IC50 (Trypanosoma cruzi) [mg/L]
18 | CC(C)(C)c1ccc(C(=O)NC(=O)c2ccccc2O)cc1 | 0.029 (≈ 0.0975 µM) | 0.38 | 80 | 0.038 | 0.14 (≈ 0.471 µM) | 61 (≈ 205 µM) | 17 | 2.3 (≈ 7.73 µM) | 6 (≈ 20.2 µM)
19 | O=C(NC(=O)c1ccccc1O)c1ccc(OC(F)(F)F)cc1 | 22 (≈ 67.6 µM) |  |  |  | 5.3 (≈ 16.3 µM) | 65 (≈ 200 µM) |  | 84 (≈ 258 µM) | 72 (≈ 221 µM)
20 | Cc1ccc(C(=O)NC(=O)c2ccccc2O)cc1 | 1.4 (≈ 5.48 µM) | 1.2 | 33 | < 0.46 | 3.2 (≈ 12.5 µM) | > 100 | 14 | 46 (≈ 180 µM) | 38 (≈ 149 µM)
21 | O=C(NC(=O)c1ccccc1O)c1ccc2ccccc2c1 | 0.22 (≈ 0.755 µM) | 2.4 | 94 | 0.78 | 1 (≈ 3.43 µM) | 26 (≈ 89.3 µM) | 20 | 21 (≈ 72.1 µM) | 8.5 (≈ 29.2 µM)
22 | CS(=O)(=O)c1ccc(C(=O)NC(=O)c2ccccc2O)cc1 | 38 (≈ 119 µM) | > 2 | > 2.7 |  | > 100 | > 100 |  | > 100 | 51 (≈ 160 µM)
23 | O=C(NC(=O)C1CCCCC1)c1ccccc1O | 13 (≈ 52.6 µM) | 3.4 | 4.4 | < 0.55 | 6 (≈ 24.3 µM) | > 100 | 9.2 | 55 (≈ 222 µM) | 16 (≈ 64.7 µM)
24 | COc1ccc2cc(C(=O)NC(=O)c3ccccc3O)ccc2c1 | 0.98 (≈ 3.05 µM) | 11 | 57 | 1.3 | 1.4 (≈ 4.36 µM) | 42 (≈ 131 µM) | 40 | 56 (≈ 174 µM) | 5.1 (≈ 15.9 µM)
25 | COC(=O)CCC(=O)Nc1ccc(C(=O)NC(=O)c2ccccc2O)cc1 | 21 (≈ 56.7 µM) |  | > 2.4 |  | 22 (≈ 59.4 µM) | > 50 | > 2.3 | > 50 | > 50
26 | Nc1nc(N)nc(Nc2ccc([As]3SCC(CO)S3)cc2)n1 (stereo not given) [MELARSOPROL] |  |  |  |  |  | 0.005 |  |  | 
27 | CN(C)c1ccc(C(=O)NC(=O)c2ccccc2O)cc1 | 0.49 (≈ 1.72 µM) | 1.4 | 110 | 0.66 | 18 (≈ 63.3 µM) | 81 (≈ 285 µM) | 3 | 54 (≈ 190 µM) | 37 (≈ 130 µM)
28 | O=C(NC(=O)c1ccccc1O)c1ccc(-c2ccccc2)cc1 | 3.9 (≈ 12.3 µM) | > 13 | > 26 | > 1.2 | 7.4 (≈ 23.3 µM) | 87 (≈ 274 µM) | > 14 | > 100 | 7.7 (≈ 24.3 µM)
29 | COc1ccc(C(=O)NC(=O)c2ccccc2O)cc1 | 1.6 (≈ 5.9 µM) | 1.3 | 24 | 0.78 | 1.7 (≈ 6.27 µM) | 50 (≈ 184 µM) | 23 | 39 (≈ 144 µM) | 31 (≈ 114 µM)
30 | CCc1ccc(C(=O)N(C)C(=O)c2ccccc2O)cc1 | 28 (≈ 98.8 µM) | 0.33 | 0.33 | < 0.094 | 9.1 (≈ 32.1 µM) | > 100 | 1 | 9.4 (≈ 33.2 µM) | 29 (≈ 102 µM)
31 | CCc1ccc(C(=O)n2c(=O)oc3ccccc3c2=O)cc1 | 6.9 (≈ 23.4 µM) | 3 | 3.7 | 0.31 | 1.9 (≈ 6.43 µM) | 83 (≈ 281 µM) | 13 | 26 (≈ 88 µM) | 8.8 (≈ 29.8 µM)
32 | CCc1ccc(-c2noc(-c3ccccc3O)n2)cc1 | 27 (≈ 101 µM) | > 2.6 | > 3.7 | > 1.6 |  | 61 (≈ 229 µM) | > 1 | > 100 | 39 (≈ 146 µM)
33 | CCN(CC)c1ccc(C(=O)NC(=O)c2ccccc2O)cc1 | 0.005 (≈ 0.016 µM) |  |  |  | 0.91 (≈ 2.91 µM) | > 50 |  | 8.2 (≈ 26.3 µM) | 2.8 (≈ 8.96 µM)
